Experimental findings from ChEMBL document CHEMBL3588746, “Using click chemistry toward novel 1,2,3-triazole-linked dopamine D3 receptor ligands” (Bioorg Med Chem, 2015) are described below.

One data set concerns the target D(3) dopamine receptor (Homo sapiens, UniProt P35462). The data set can be described thus: Displacement of [3H]-N-methylspiperone from human dopamine D3 receptor expressed in HEK293 cell membranes after 1 hr by liquid scintillation counting analysis.
In the next data set the target is T1, D(4) dopamine receptor (Homo sapiens, UniProt P21917).
T1 sequence (P21917 whole entry): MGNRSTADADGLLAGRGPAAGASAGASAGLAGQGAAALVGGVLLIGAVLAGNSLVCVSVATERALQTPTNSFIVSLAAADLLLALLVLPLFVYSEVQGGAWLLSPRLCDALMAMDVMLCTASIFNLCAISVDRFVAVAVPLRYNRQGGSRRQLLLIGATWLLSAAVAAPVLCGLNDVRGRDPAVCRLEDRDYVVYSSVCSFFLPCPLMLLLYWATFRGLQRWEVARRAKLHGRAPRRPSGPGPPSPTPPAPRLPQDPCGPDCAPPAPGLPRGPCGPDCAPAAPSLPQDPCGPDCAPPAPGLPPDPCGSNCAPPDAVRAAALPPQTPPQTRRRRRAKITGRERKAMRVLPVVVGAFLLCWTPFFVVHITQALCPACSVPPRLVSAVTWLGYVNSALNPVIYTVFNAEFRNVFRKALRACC
In words: Displacement of [3H]-N-methylspiperone from human dopamine D4 receptor expressed in HEK293 cell membranes after 1 hr by liquid scintillation counting analysis. Background: Displacement assays read how much labelled ligand stays bound in the presence of the test substance.

A further data set has as its target D(2) dopamine receptor (Homo sapiens, UniProt P14416). The data set can be described thus: Displacement of [3H]-N-methylspiperone from human dopamine D2 receptor expressed in HEK293 cell membranes after 1 hr by liquid scintillation counting analysis.
The species entered for the next data set is Homo sapiens. In words: Selectivity ratio of Ki for human dopamine D2 receptor to Ki for human dopamine D3 receptor. Put shortly:
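Ki values from [3H]N-methylspiperone (0.4 nM) competition in membranes from HEK293 cells stably expressing human D2R or D3R, 10 μg protein per tube. Incubated 1 h at room temperature in triplicate, with 10 μM butaclamol defining nonspecific binding. […] Ratio is D2R Ki divided by D3R Ki.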

Data set [1] is described as follows: Metabolic stability in mouse liver microsomes assessed as compound remaining at 1 uM after 30 mins by LC/MS/MS analysis in presence of NADPH regenerating system. The class given is ADME. The conditions noted are these: read-out: Stability. A digest of the protocol:
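Mouse liver microsomes at 0.2 mg/mL with compound at 1 μM final, in 100 mM potassium phosphate pH 7.4. Reaction started by adding microsomes, triplicate. Sampled at 0, 30 and 60 min and quenched with ice-cold acetonitrile plus internal standard. Percent parent remaining measured by LC/MS/MS. Controls lacking NADPH were run; testosterone served as positive control.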
(Liver microsomes are a subcellular fraction often used to study metabolism.)

Data set [2] is described as follows: Metabolic stability in mouse liver microsomes assessed as compound remaining at 1 uM after 60 mins by LC/MS/MS analysis in presence of NADPH regenerating system. The conditions noted are these: read-out: Stability. The data set is classed as ADME.

Chain of D(3) dopamine receptor (P35462 whole entry): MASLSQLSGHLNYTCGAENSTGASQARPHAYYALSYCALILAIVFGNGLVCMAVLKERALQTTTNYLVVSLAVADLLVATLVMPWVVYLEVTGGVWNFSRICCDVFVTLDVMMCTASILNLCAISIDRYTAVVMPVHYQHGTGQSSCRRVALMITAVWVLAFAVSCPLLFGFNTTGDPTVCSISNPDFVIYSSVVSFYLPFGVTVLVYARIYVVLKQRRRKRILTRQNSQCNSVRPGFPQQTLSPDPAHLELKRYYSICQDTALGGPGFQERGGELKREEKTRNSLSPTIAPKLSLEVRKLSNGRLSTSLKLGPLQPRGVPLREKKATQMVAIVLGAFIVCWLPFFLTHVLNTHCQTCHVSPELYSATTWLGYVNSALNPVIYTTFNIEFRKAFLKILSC
Chain of D(2) dopamine receptor (P14416 whole entry): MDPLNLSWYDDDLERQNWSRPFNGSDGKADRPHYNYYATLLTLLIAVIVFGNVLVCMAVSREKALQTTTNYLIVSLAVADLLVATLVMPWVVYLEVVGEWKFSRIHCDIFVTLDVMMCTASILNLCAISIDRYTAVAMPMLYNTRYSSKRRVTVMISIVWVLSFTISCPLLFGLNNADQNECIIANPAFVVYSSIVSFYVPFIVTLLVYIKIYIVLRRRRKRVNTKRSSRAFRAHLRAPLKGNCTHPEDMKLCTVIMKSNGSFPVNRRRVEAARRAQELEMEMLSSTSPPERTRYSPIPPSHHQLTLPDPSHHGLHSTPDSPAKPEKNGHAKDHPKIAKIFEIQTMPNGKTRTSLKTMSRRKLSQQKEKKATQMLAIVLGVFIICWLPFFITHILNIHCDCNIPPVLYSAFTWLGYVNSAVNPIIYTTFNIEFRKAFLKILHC

As for `Clc1cccc(N2CCN(CCCCn3cc(-c4ccc5[nH]ccc5c4)nn3)CC2)c1Cl`, the values for the Ki at D(3) dopamine receptor, on D(4) dopamine receptor and at D(2) dopamine receptor were 1.47 nM, more than 2000 nM and 56.1 nM, respectively. For the same molecule, in the data set listed under Homo sapiens, the Ratio Ki came out at 38.
Regarding `COc1ccccc1N1CCN(CCCCn2cc(-c3ccc4c(c3)Cc3ccccc3-4)nn2)CC1`, the Ki (commonly the dissociation constant of the complex between target and ligand, obtained from inhibition or displacement) at D(3) dopamine receptor was found to be 5.55 nM; at D(4) dopamine receptor, 588 nM; on D(2) dopamine receptor, 50.1 nM. Besides, in the data set listed under Homo sapiens, the Ratio Ki worked out at 9.
Regarding `COc1ccccc1N1CCN(CC(O)CCn2cc(-c3ccc4c(c3)Cc3ccccc3-4)nn2)CC1` (racemic), the inhibition constant Ki at D(3) dopamine receptor was 18.5 nM; on D(4) dopamine receptor, more than 1000 nM; on D(2) dopamine receptor, 607 nM. Also, the Ratio Ki in the data set filed under Homo sapiens worked out at 33.
On the same counts, the results for `Clc1cccc(N2CCN(CCCCn3cc(-c4ccc5ccccc5c4)nn3)CC2)c1Cl` are 7.7 nM, more than 1000 nM, 103 nM and 13.
For `COc1ccccc1N1CCN(CC(O)CCn2cc(-c3ccc4[nH]ccc4c3)nn2)CC1` (racemic), the results for the inhibition constant (Ki) at D(3) dopamine receptor and on D(2) dopamine receptor were 33.6 nM and 789 nM, respectively. In addition, the remaining at 0.5 h, 1 µM in data set [1] was 44%. Also, in data set [2], the remaining at 1 h, 1 µM was 27%. Also, the Ratio Ki in the data set listed under Homo sapiens was determined as 23.
In the case of `COc1ccccc1N1CCN(CC(O)CCn2cc(-c3ccc4ccccc4c3)nn2)CC1` (racemic), the inhibitory constant (Ki) at D(3) dopamine receptor was 40.7 nM; on D(4) dopamine receptor, more than 2000 nM; at D(2) dopamine receptor, 189 nM. Also, the Ratio Ki in the data set listed under Homo sapiens is 4.6.
On the same counts, the results for `COc1ccccc1N1CCN(CCCCn2cc(-c3ccc(-c4ccccc4)cc3)nn2)CC1` are 5.88 nM, 425 nM, 69 nM and 12.
On to `O=C(NCCC(O)CN1CCN(c2cccc(Cl)c2Cl)CC1)c1cnc2ccccc2c1` (stereo unspecified), for which the Ki on D(3) dopamine receptor came out at 2.91 nM; on D(2) dopamine receptor, 321 nM. In addition, in data set [2], the remaining at 1 h, 1 µM came to 4%. The Ratio Ki in the data set filed under Homo sapiens was determined as 110.
With `OC(CCn1cc(-c2ccc3[nH]ccc3c2)nn1)CN1CCN(c2cccc(Cl)c2Cl)CC1` (racemic), the Ki is 5.85 nM on D(3) dopamine receptor and 963 nM on D(2) dopamine receptor. For the same molecule, in data set [1], the remaining at 0.5 h, 1 µM came to 45%. In addition, the remaining at 1 h, 1 µM in data set [2] came out at 35%. Besides, the Ratio Ki in the data set listed under Homo sapiens is 165.
As for `Clc1cccc(N2CCN(CCCCn3cc(-c4ccc5c(c4)Cc4ccccc4-5)nn3)CC2)c1Cl`, the results for the Ki on D(3) dopamine receptor, on D(4) dopamine receptor and on D(2) dopamine receptor were 14 nM, more than 20000 nM and 885 nM, respectively. The Ratio Ki in the data set filed under Homo sapiens stood at 63.
On the same counts, the results for `COc1ccccc1N1CCN(CCCCc2cn(-c3ccc4[nH]ccc4c3)nn2)CC1` are 3.1 nM, 353 nM, 51.8 nM and 17.
On the same counts, the results for `COc1ccccc1N1CCN(CC(O)CCn2cc(-c3ccccc3)nn2)CC1` (racemic) are 173 nM, more than 3000 nM, 1210 nM and 7.
As for `OC(CCn1cc(-c2cnc3ccccc3c2)nn1)CN1CCN(c2cccc(Cl)c2Cl)CC1` (racemic), the inhibitory constant (Ki) on D(3) dopamine receptor stood at 18 nM; at D(2) dopamine receptor, 244 nM. Moreover, the remaining at 1 h, 1 µM in data set [2] stood at 26%. Also, the Ratio Ki in the data set listed under Homo sapiens amounted to 14.
As for `OC(CCn1cc(-c2ccc(-c3ccccc3)cc2)nn1)CN1CCN(c2cccc(Cl)c2Cl)CC1` (racemic), the figures for the Ki at D(3) dopamine receptor, at D(4) dopamine receptor and on D(2) dopamine receptor were 55.8 nM, more than 7000 nM and 15100 nM, respectively. In the data set filed under Homo sapiens, the Ratio Ki came to 270.
`COc1ccccc1N1CCN(CC(O)CCn2cc(-c3ccc(-c4ccccc4)cc3)nn2)CC1` (racemic): the inhibitory constant (Ki) is 30.5 nM on D(3) dopamine receptor, more than 2000 nM at D(4) dopamine receptor and 819 nM on D(2) dopamine receptor. Further, the Ratio Ki in the data set listed under Homo sapiens is 27.
As to `Clc1cccc(N2CCN(CCCCn3cc(-c4ccc(-c5ccccc5)cc4)nn3)CC2)c1Cl`, the inhibitory constant (Ki) on D(3) dopamine receptor was 8.32 nM; on D(4) dopamine receptor, more than 10000 nM; on D(2) dopamine receptor, 2590 nM. In addition, the Ratio Ki in the data set listed under Homo sapiens was found to be 311.
`COc1ccccc1N1CCN(CCCCc2cn(-c3ccccc3)nn2)CC1`: the Ki worked out at 5.42 nM on D(3) dopamine receptor, 486 nM on D(4) dopamine receptor and 53.6 nM at D(2) dopamine receptor. Moreover, the Ratio Ki in the data set listed under Homo sapiens came to 10.
On the same counts, the results for `COc1ccccc1N1CCN(CCCCc2cn(-c3ccc4c(c3)Cc3ccccc3-4)nn2)CC1` are 1.59 nM, 329 nM, 57.2 nM and 36.
With `Clc1cccc(N2CCN(CCCCc3cn(-c4ccc5[nH]ccc5c4)nn3)CC2)c1Cl`, the Ki on D(3) dopamine receptor was found to be 1 nM; at D(4) dopamine receptor, 510 nM; at D(2) dopamine receptor, 46.6 nM. For the same molecule, the Ratio Ki in the data set filed under Homo sapiens came out at 47.
On to `COc1ccccc1N1CCN(CCCCn2cc(-c3ccccc3)nn2)CC1`, for which the Ki on D(3) dopamine receptor amounted to 22.9 nM; at D(4) dopamine receptor, 480 nM; at D(2) dopamine receptor, 137 nM. Besides, the Ratio Ki in the data set listed under Homo sapiens stood at 6.
On the same counts, the results for `COc1ccccc1N1CCN(CCCCn2cc(-c3ccc4[nH]ccc4c3)nn2)CC1` are 5.48 nM, 222 nM, 43.7 nM and 8.
On the same counts, the results for `Clc1cccc(N2CCN(CCCCc3cn(-c4ccc5c(c4)Cc4ccccc4-5)nn3)CC2)c1Cl` are 5.05 nM, 4450 nM, 424 nM and 84.
Turning to `Clc1cccc(N2CCN(CCCCc3cn(-c4ccc5ccccc5c4)nn3)CC2)c1Cl`, the values for the Ki on D(3) dopamine receptor, on D(4) dopamine receptor and on D(2) dopamine receptor were 3.8 nM, more than 2000 nM and 80.8 nM, respectively. In the data set filed under Homo sapiens, the Ratio Ki worked out at 21.
On the same counts, the results for `COc1ccccc1N1CCN(CCCCc2cn(-c3cccc4ncccc34)nn2)CC1` are 13.1 nM, more than 1000 nM, 83.4 nM and 6.4.
On the same counts, the results for `COc1ccccc1N1CCN(CCCCn2cc(-c3ccc4ncccc4c3)nn2)CC1` are 6.73 nM, 269 nM, 42.5 nM and 6.3.
For `Clc1cccc(N2CCN(CCCCn3cc(-c4ccc5ncccc5c4)nn3)CC2)c1Cl`, the Ki at D(3) dopamine receptor was 1.35 nM; on D(4) dopamine receptor, more than 1000 nM; on D(2) dopamine receptor, 53.9 nM. Further, the Ratio Ki in the data set listed under Homo sapiens amounted to 40.
On the same counts, the results for `COc1ccccc1-c1cn(CCC(O)CN2CCN(c3ccccc3OC)CC2)nn1` (racemic) are 493 nM, more than 3000 nM, 1020 nM and 2.1.
On the same counts, the results for `COc1ccccc1N1CCN(CCCCn2cc(-c3ccc4ccccc4c3)nn2)CC1` are 11.1 nM, 232 nM, 23.3 nM and 2.1.
On the same counts, the results for `OC(CCn1cc(-c2ccc3ccccc3c2)nn1)CN1CCN(c2cccc(Cl)c2Cl)CC1` (racemic) are 25.2 nM, more than 20000 nM, 18800 nM and 745.
`COc1ccccc1N1CCN(CC(O)CCn2cc(-c3ccc4ncccc4c3)nn2)CC1` (racemic): the figures for the Ki on D(3) dopamine receptor, at D(4) dopamine receptor and on D(2) dopamine receptor were 68.2 nM, more than 3000 nM and 424 nM, respectively. The Ratio Ki in the data set filed under Homo sapiens amounted to 6.2.
As for `COc1ccccc1N1CCN(CCCCc2cn(-c3ccc4ccccc4c3)nn2)CC1`, the Ki at D(3) dopamine receptor stood at 2.93 nM; at D(4) dopamine receptor, 299 nM; on D(2) dopamine receptor it was 31.5 nM. For the same molecule, the Ratio Ki in the data set filed under Homo sapiens came to 11.
